Data taken from ChEMBL document CHEMBL4004822, “Thienopyrimidinone Based Sirtuin-2 (SIRT2)-Selective Inhibitors Bind in the Ligand Induced Selectivity Pocket” (J Med Chem, 2017).
One block for each compound: values may come before it. Active and inactive are the calls of the source. The calls are words filed in the database; no cut-off is given here.

Assays:
[1] = molecular target: T1, NAD-dependent protein deacetylase sirtuin-1 (Homo sapiens, UniProt Q96EB6); experiment: Inhibition of human SIRT1
T1 sequence (Q96EB6 whole entry): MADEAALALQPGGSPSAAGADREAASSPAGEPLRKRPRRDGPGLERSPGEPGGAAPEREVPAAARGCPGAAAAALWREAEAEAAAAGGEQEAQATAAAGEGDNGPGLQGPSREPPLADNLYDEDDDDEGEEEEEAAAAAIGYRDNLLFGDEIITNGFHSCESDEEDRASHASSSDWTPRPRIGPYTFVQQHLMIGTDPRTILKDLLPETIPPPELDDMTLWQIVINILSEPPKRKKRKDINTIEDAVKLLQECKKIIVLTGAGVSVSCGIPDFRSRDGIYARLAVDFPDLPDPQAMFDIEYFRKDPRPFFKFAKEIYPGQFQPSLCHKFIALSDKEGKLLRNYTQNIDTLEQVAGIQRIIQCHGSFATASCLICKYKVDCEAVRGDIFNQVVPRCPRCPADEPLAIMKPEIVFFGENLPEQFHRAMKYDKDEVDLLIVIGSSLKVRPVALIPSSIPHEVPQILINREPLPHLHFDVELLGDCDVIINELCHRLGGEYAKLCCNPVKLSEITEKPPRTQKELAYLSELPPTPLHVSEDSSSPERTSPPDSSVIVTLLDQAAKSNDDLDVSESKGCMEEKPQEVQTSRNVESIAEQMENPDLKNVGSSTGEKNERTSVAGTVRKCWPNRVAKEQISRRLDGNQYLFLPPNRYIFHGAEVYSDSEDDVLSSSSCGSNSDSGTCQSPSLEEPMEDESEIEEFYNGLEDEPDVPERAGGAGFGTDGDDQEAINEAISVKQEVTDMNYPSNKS
In short: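 Compounds were pre-incubated with human SIRT about 10 min before substrate addition, then developer added. Read ex 360/em 460 nm; activity relative to DMSO; sigmoidal 10-dose IC50, n = 2; suramin positive control.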

[2] = molecular target: T2, NAD-dependent protein deacetylase sirtuin-2 (Homo sapiens) (UniProt Q8IXJ6); experiment: Inhibition of SIRT2 in human MCF7 cells assessed as increase in alpha-tubulin K40 acetylation level at 10 to 50 uM after 24 hrs in presence of TSA by Western blot analysis; format: cell-based
T2 sequence (whole entry): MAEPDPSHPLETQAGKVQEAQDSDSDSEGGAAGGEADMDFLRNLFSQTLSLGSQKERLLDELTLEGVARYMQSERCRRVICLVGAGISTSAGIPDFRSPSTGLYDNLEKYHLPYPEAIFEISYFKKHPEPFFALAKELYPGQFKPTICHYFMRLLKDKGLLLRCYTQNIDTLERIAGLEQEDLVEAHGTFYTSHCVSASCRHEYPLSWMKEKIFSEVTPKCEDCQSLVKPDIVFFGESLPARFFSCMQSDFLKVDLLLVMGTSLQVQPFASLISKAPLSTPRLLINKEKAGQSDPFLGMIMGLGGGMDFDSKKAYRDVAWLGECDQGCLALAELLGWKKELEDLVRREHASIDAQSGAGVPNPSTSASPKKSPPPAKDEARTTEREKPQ
In short: (§1)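 MCF-7 cells (ATCC, authenticated) kept in DMEM with 10% FCS, penicillin/streptomycin and 2 mM glutamine at 37 °C under 10% CO2. Treated 24 h with compound at 0, 1, 10, 20, 30 or 50 μM plus 50 nM TSA to block non-sirtuin HDACs. NP40 lysates (20 μg protein, BCA-quantified) run on SDS-PAGE and Western blotted for acetyl-K40 α-tubulin, total α-tubulin and β-actin; ECL detection.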

[3] = molecular target: T1, NAD-dependent protein deacetylase sirtuin-1; experiment: Inhibition of human SIRT1 (133 to 747 residues) using (Z-Lys(Acetyl)-AMC) as substrate after 4 hrs in presence of NAD+ by fluorescence assay
[4] = molecular target: NAD-dependent protein deacylase sirtuin-6 (Homo sapiens, UniProt Q8N6T7); experiment: Inhibition of human SIRT6 (13 to 308 residues) using Ac-EALPKK(Myristoyl)TGG-NH2 as substrate after 10 mins in presence of NAD+ by fluorescence assay
[5] = molecular target: T2, NAD-dependent protein deacetylase sirtuin-2 (Homo sapiens); experiment: Inhibition of SIRT2 in human MCF7 cells assessed as increase in alpha-tubulin K40 acetylation level at 50 uM after 24 hrs in presence of TSA by Western blot analysis; format: cell-based; in short: as §1
[6] = molecular target: T3, NAD-dependent protein deacetylase sirtuin-2 (Homo sapiens, UniProt Q8IXJ6); experiment: Inhibition of recombinant human C-terminal His-tagged SIRT2 (50 to 389 end residues) expressed in Escherichia coli using tubulin-K40 peptide in presence of NAD+
T3 sequence (Q8IXJ6 whole entry): T2 sequence (whole entry)

Homo sapiens [7] = species on record: Homo sapiens; experiment: Selectivity ratio of IC50 for recombinant human N-terminal GST-tagged SIRT3 (101 to 399 residues) expressed in Escherichia coli to IC50 for recombinant human C-terminal His-tagged SIRT2 (50 to 389 end residues) expressed in Escherichia coli
[8] = molecular target: T2, NAD-dependent protein deacetylase sirtuin-2 (Homo sapiens); experiment: Inhibition of SIRT2 in human MCF7 cells assessed as increase in alpha-tubulin K40 acetylation level at 20 uM after 24 hrs in presence of TSA by Western blot analysis; format: cell-based; in short: as §1
[9] = molecular target: NAD-dependent protein deacylase sirtuin-5, mitochondrial (Homo sapiens, UniProt Q9NXA8); experiment: Inhibition of recombinant human N-terminal His-tagged SIRT5 (37 to 310 end residues) expressed in Escherichia coli using Ac-K(Succ)-AMC as substrate in presence of NAD+ by fluorescence assay
[10] = molecular target: T4, NAD-dependent protein deacetylase sirtuin-3, mitochondrial (Homo sapiens, UniProt Q9NTG7); experiment: Inhibition of recombinant human N-terminal GST-tagged SIRT3 (101 to 399 residues) expressed in Escherichia coli using p53 derived (379 to 382 residues) fluorogenic peptide substrate RHKK(Ac)-AMC) preincubated for 10 mins followed by substrate addition in presence of NAD+ by fluorescence assay
T4 sequence (Q9NTG7 whole entry): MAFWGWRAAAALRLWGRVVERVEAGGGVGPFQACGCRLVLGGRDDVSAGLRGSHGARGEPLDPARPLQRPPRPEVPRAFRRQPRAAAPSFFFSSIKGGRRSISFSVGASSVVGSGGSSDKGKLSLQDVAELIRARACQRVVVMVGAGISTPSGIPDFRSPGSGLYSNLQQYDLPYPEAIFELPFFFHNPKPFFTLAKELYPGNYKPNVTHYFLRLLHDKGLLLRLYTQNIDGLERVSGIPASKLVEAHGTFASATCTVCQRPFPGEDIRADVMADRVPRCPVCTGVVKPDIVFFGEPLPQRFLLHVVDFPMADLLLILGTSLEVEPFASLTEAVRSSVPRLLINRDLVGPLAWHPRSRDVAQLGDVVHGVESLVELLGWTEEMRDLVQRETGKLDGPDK

Homo sapiens [11] = species on record: Homo sapiens; experiment: Selectivity ratio of IC50 for recombinant human N-terminal His-tagged SIRT1 (1 to 747 end residues) expressed in Escherichia coli to IC50 for recombinant human C-terminal His-tagged SIRT2 (50 to 389 end residues) expressed in Escherichia coli
[12] = molecular target: T1, NAD-dependent protein deacetylase sirtuin-1; experiment: Inhibition of recombinant human N-terminal His-tagged SIRT1 (1 to 747 end residues) expressed in Escherichia coli using p53 derived (379 to 382 residues) fluorogenic peptide substrate RHKK(Ac)-AMC preincubated for 10 mins followed by substrate addition in presence of NAD+ by fluorescence assay
In short: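 Two-step fluorogenic assay with p53 379–382 RHKK(Ac)-AMC. Compound (from 10 mM DMSO stock) preincubated ~10 min with human SIRT before substrate addition. Developer then releases fluorophore, read at ex 360/em 460 nm.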

[13] = molecular target: T3, NAD-dependent protein deacetylase sirtuin-2; experiment: Inhibition of recombinant human C-terminal His-tagged SIRT2 (50 to 389 end residues) expressed in Escherichia coli in presence of NAD+ by enzyme coupled SIRT-Glo assay

Sequence of NAD-dependent protein deacylase sirtuin-6 (Q8N6T7 whole entry, the tested form may be a part): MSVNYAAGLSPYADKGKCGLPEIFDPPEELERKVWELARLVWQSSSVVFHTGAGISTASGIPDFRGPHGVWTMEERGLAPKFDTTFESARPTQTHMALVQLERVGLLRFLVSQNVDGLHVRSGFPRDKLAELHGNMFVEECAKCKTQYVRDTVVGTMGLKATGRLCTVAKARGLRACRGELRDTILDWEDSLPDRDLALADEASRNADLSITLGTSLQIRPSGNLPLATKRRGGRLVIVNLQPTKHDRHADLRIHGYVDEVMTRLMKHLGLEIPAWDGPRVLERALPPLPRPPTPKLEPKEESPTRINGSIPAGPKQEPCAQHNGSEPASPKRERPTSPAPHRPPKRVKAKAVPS
Sequence of NAD-dependent protein deacylase sirtuin-5, mitochondrial (Q9NXA8 whole entry, the tested form may be a part): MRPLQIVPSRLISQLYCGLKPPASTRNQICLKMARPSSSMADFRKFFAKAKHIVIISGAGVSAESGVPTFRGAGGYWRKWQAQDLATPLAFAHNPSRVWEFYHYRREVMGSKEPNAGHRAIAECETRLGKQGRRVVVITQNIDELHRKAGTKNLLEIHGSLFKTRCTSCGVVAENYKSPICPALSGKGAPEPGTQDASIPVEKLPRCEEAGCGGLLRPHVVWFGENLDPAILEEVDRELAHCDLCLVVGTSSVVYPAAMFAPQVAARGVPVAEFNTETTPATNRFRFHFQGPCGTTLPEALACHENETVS

IC50 [1]: > 50 µM
inhibition [2]: Active
Compound: N#C/C(=C\c1ccc(-c2cc(Cl)ccc2Cl)o1)C(=O)Nc1cccc2ncccc12

IC50 [3]: > 100 µM
IC50 [4]: > 200 µM
Compound: Cc1cc(C)nc(SCC(=O)Nc2ncc(Cc3cccc4ccccc34)s2)n1

inhibition [5]: inactive
Ki [6]: 0.62 µM
Ratio IC50 (Homo sapiens [7]): > 100
inhibition [8]: Active
IC50 [9]: > 100 µM
IC50 [10]: > 100 µM
Ratio IC50 (Homo sapiens [11]): > 100
IC50 [12]: > 100 µM
IC50 [13]: 0.17 µM
Compound: COc1ccc2ccccc2c1Cn1cnc2sc3c(c2c1=O)CCC(NCc1cccnc1)C3 (stereo not drawn)
